FLuc act counter – firefly luciferase counter-screen for stimulation assays; activation factor at 10 µM; 200,000 tested, under 10 active; ATPlite luciferase biochemical, luminescence, 10 min; 0 = ATP-free wells, 1 = DMSO control; P08659; AID 1027;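 active = luciferase activation factor, scaled between plate controls, of at least 2 with compound at 10 µM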
Target sequence (P08659 whole entry, looked up): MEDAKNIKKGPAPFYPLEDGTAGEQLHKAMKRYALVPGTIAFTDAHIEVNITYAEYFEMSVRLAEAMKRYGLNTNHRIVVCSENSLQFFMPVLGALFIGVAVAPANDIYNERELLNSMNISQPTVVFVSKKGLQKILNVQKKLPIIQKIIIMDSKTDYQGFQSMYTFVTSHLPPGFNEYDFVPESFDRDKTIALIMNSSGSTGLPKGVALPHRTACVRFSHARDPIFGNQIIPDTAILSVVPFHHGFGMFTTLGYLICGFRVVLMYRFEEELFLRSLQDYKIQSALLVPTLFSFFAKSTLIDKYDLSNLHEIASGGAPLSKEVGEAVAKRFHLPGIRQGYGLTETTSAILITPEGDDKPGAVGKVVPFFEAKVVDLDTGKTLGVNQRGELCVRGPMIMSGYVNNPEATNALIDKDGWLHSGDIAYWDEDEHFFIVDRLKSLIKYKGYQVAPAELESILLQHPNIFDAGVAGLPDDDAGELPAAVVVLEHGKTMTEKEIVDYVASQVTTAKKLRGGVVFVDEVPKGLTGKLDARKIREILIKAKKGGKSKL
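Material: Luciferase/luciferin reagent mix; Doses: test compounds dosed from 2 mM stocks in 100% DMSO; Schedule: 10 min incubation after luciferase reagent addition, room temperature; Measured by: luminescence from luciferase reaction; Read-out: luminescence gain marking luciferase activators.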
C8 TRAIL sens – sensitizes caspase-8 expressing cells to TRAIL; NB7+C8 cells + TRAIL, ATPlite viability luminescence; AID 624354; hit rate 1% among 360,000; inhibition (viability loss, TRAIL sensitization), % at 10 µM;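 active = compounds causing at least 50% loss of cell viability in the single-dose screen, relative to plate controls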
FLuc inh counter – inhibits firefly luciferase, flagging false hits in luciferase inhibition screens; inhibition, % at 10 µM; hit rate 1.5% among 200,000; ATPLite firefly luciferase biochemical luminescence, 10 min; P08659;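 active = inhibition above about 50% when tested at 10 µM, limit read from the data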
PPC-1+TRAIL kill – compounds killing PPC-1 cancer cells with TRAIL present (potentiator screen, no TRAIL-free arm) | PPC-1 cells + TRAIL, ATPLite viability luminescence | cell killing (% activity), % at 4 µM or 5 µM | hit rate 0.41% among 220,000 | AID 1443;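 active = cell killing above 50% in the first pass at 4 µM, then a duplicate retest at 5 µM averaging 50% or more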;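 also: plate controls were cells with TRAIL plus DMSO for no effect and medium-only wells lacking cells for full effect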
An asterisk follows results filed as active; x = no result given. Hits are enriched below; roughly 1.5% of the tested compounds scored in any of these assays.

SMILES	FLuc act counter	C8 TRAIL sens	FLuc inh counter	PPC-1+TRAIL kill
COC(=O)Nc1nnc(/C=C/c2ccc(OC)cc2)s1	0.5	23	52*	37
COc1ccc(C2=NN(C(=O)COc3ncnc4ccccc34)C(c3ccco3)C2)cc1 (stereo unspecified)	1	13	-1	0
N/C(=N\OC(=O)c1ccc(Br)cc1)c1ccccc1	0.1	84*	95*	2
Cc1nc(/C(N)=N/OC(=O)c2c(-c3ccccc3Cl)noc2C)cs1	x	-11	x	-3
COc1ccc2cc(-c3ccsc3)ncc2c1	x	48	x	x
CN(C)c1ccc(C=c2c3cc([N+](=O)[O-])ccc3n3c2cc(-c2ccccc2)[n+]3C)cc1	x	76*	x	x
COc1ccccc1OCC(=O)Nc1ccncc1	x	22	x	x
COc1cc(/C=N/N2CCN(Cc3ccccc3)CC2)cc(OC)c1OC(C)=O	x	-6	x	x
C/C(=N\Nc1nc(C)cc(-c2ccccc2)n1)c1cccc(N)c1	x	51*	x	x
Cc1ccc(NC(=O)C2COc3ccccc3O2)cc1S(=O)(=O)N1CCOCC1 (stereo unspecified)	x	0	x	x
CCOC(=O)N1CCC(Nc2c(-c3ccc(C)cc3)c(=O)c2=O)CC1	1	60*	4	37
COc1ccc(-c2cc(C(=O)NC3=NCCS3)c3ccccc3n2)cc1OC	0.8	7	20	12
CCOc1ccccc1/C=N/Nc1ccnc(=O)[nH]1	x	1	x	x
COc1cccc(NC(=O)c2ccccc2)c1	x	13	x	x
C=CCNc1nc(C(=O)OCC(=O)c2ccc(Cl)cc2)cs1	x	-1	x	x
O=C(NCc1ccc(Cl)c(Cl)c1)c1cc(C2CCCCN2C(=O)c2ccccc2)on1 (stereo unspecified)	x	9	x	x
O=S1(=O)CCO[C@H]2Cc3ccccc3[C@H]2N1Cc1ccc(F)cc1	x	-6	x	x
Cc1ccc(Nc2nc(-c3cccs3)cs2)nc1	0.2	65*	85*	30
O=C(O)COc1ccccc1/C=N/NC(=O)c1ccc(F)cc1	0.5	9	53*	15
N/C(=N\OC(=O)c1ccc2ccccc2c1)c1ccccc1Cl	x	93*	x	x
COc1ccc(Cl)cc1NC(=O)c1cccc(-n2cnnn2)c1	x	4	x	x
Cc1ccc(NC(=O)c2ccc(C)cc2)cc1	x	73*	x	x
CCCCC[C@@H](C)N1C[C@H](COCc2ccccc2)Oc2cc(N3CC[C@H](N(C)C)C3)ccc2S1(=O)=O	x	69*	x	x
CCc1ccccc1NC1=NCC(=O)N1Cc1ccc2c(c1)OCO2	1	-11	-3	-10
CC(C)c1cccc(-c2ccc3c(c2)S(=O)(=O)c2cccc(C(=O)NCc4ccccc4Cl)c2C3=O)c1	x	68*	x	x
SMILES	FLuc act counter	C8 TRAIL sens	FLuc inh counter	PPC-1+TRAIL kill
O=C(NCc1ccc(F)cc1)C(c1ccccc1)c1ccccc1	x	-10	x	x
CCOc1ccc2nc(NC(=O)c3cccc(N4C(=O)CCC4=O)c3)sc2c1	x	56*	x	x
CC(C)c1ccc(-c2cc(C(=O)N3N=C(C(F)F)CC3(O)C(F)F)c3ccccc3n2)cc1 (stereo unspecified)	0.4	45	65*	46
Cc1cccc(CNC(=O)c2sc(=O)n(Cc3ccc(S(C)(=O)=O)cc3)c2C)c1	x	0	x	x
N/C(=N\OC(=O)c1cc([N+](=O)[O-])ccc1Cl)c1ccccn1	x	-13	x	21
COC(=O)c1cc(NC(=O)c2cccs2)ccc1N1CCOCC1	1	-7	4	x
CCc1ccc(OC(=O)c2ccn(CC)n2)cc1	0.2	28	75*	-27
CCOc1ccc(NCC(=O)N/N=C/C=C/c2ccccc2)cc1	0.4	12	56*	36
Cc1ccc(C2=NN(C(=O)CCl)C(c3ccco3)C2)o1 (stereo unspecified)	x	92*	x	x
O=C(CCc1ccccc1)Nc1ccc(NC(=O)c2ccco2)cc1	1	2	-5	-4
Cc1ccccc1C(=O)Nc1ccnn1C1CCN(Cc2cnn(C)c2)CC1	x	-12	x	x
C/C(=N\NC(=O)c1ccc(O)cc1)c1cccc(NC(=O)c2ccccc2C)c1	x	63*	x	x
Cn1c(SCC(=O)NC(=O)Nc2ccccc2)nnc1-c1ccncc1	x	3	x	2
C=CCc1ccccc1OCC(=O)N/N=C/c1ccc(OC(C)=O)cc1OC(C)=O	1	50*	-4	23
Cc1ccc(S(=O)(=O)Nc2ccccc2C(=O)Nc2nc(-c3ccc(F)cc3)cs2)cc1	1	53*	2	25
CC(C)n1c(/C=C/c2ccccc2)nc2ccccc21	0.3	52*	70*	33
COc1ccccc1OCC(=O)Nc1ccccn1	0.3	26	71*	41
CNc1nc(-c2ccccc2)[n+](-c2ccc(C)cc2)s1	0.1	-7	89*	15
CCCCc1ccc(NC(=O)c2ccc(N(C)S(C)(=O)=O)cc2)cc1	x	53*	x	17
CN(CCO)c1cc(Sc2nc3ccccc3s2)c2nonc2c1[N+](=O)[O-]	1	60*	-4	9
COC(=O)[C@]12CCCCC=C1N(Cc1ccc3c(c1)OCO3)C(=O)[C@H](CC(=O)N1CCC(c3ccccc3)CC1)C2	x	29	x	x
O=[N+]([O-])c1cccc(-c2nnc(-c3ccc4c(c3)OCO4)o2)c1	0.8	18	21	15
c1ccc(CNc2nc3ccccc3[nH]2)cc1	0.4	40	64*	45
O=C(O)c1cc2c(cc1NC(=O)C1CCCC1)OCCO2	x	1	x	x
CC(=O)Nc1ccc(-c2cn3ccsc3n2)cc1	0.3	36	67*	34
SMILES	FLuc act counter	C8 TRAIL sens	FLuc inh counter	PPC-1+TRAIL kill
O=C1NC[C@H](CCCCN2CCN(CCc3ccc(O)cc3)C(=O)C2=O)N(CCC2CCCCC2)C1=O	x	4	x	x
CC(=O)c1sc(NC(=O)c2cc(=O)c3ccccc3o2)nc1C	0.2	54*	83*	38
COc1ccc(C(=O)O/N=C(\C)c2nccs2)cc1	0.1	-2	92*	12
CC(=O)Nc1ccc2c(c1)ncn2-c1ccc(C)cc1	0.5	5	53*	15
COCCNC(=O)C1(C)CCCN(C(=O)c2ccccc2F)C1 (stereo unspecified)	x	-5	x	x
COc1cccc2sc(Nc3nnc(-c4cccs4)o3)nc12	0.4	32	56*	26
O=C(NC1=NCCS1)c1sc2ccccc2c1Cl	0.4	35	56*	35
CCn1c2ccccc2c2cc(NC(=O)COC(=O)c3cc(Cl)c(N)cc3OC)ccc21	x	-8	x	-3
Cc1ccccc1C(=O)N/N=C/c1ccccn1	0.5	38	54*	24
COc1ccc(NC2=Nc3ccccc3N3C2=Nc2c(c(C)nn2-c2ccc(C)cc2)C3c2cccnc2)cc1 (stereo unspecified)	1	-7	-1	11
CC1CCC(NC(=O)CSc2nnnn2C)CC1 (stereo unspecified)	x	-6	x	x
COc1ccc(-c2nnc3n2N=C(C)CS3)cc1	1	-3	-4	20
NC(=S)c1cc2cc(Cl)ccc2oc1=O	x	0	x	3
COc1ccc(C(=O)c2ccc([N+](=O)[O-])cc2)cc1S(=O)(=O)N1CCC(C(=O)O)CC1	x	3	x	x
